In the library only some 2.7% were active in any assay of this set; here they are far more common.
OXTR potentiate – potentiators of human oxytocin receptor. AID 2445. 0.061% of 320,000 active. activation, % at 3 µM. P30559. CHO-OTR cells, Fluo-8 calcium fluorescence, potentiator mode; 0% = oxytocin EC15, 100% = EC100;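 active = activation above that plate's cutoff, the mean activation of tested compounds plus 3 SD, cut at about 6.6% in these data, passing the limit was not always enough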;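 note: 100% uses oxytocin at 75 nM as the full agonist control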
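System: human OTR in CHO cells; Also added: sub-maximal oxytocin, roughly EC15; Timing: compound 6 min at room temperature before oxytocin, 100 s read; Technique: Fluo-8 intracellular calcium fluorescence, ex 470-495, em 515-575 nm; Controls: oxytocin EC15 low and EC100 high; Replication: singlicate.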
CHO parental Ca – counter-screen: ATP calcium response change in parental CHO cells. 0.63% of 330,000 active. inhibition, % at 5.6 µM. parental CHO-K1, ATP-induced calcium, Fluo-8 fluorescence;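 active = inhibition above that plate's mean sample inhibition plus 3 SD, cut at about 26% in these data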;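 note: 0% = ATP-challenged DMSO wells and 100% = DMSO wells without ATP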
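Test system: untransfected parental CHO cell line. Compound: one dose, 5.6 µM nominal. Detection: intracellular calcium via Fluo-8 no-wash fluorescent dye. Measure: % inhibition. Benchmarks: ATP-challenged DMSO wells low, unchallenged DMSO wells high.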
V1aR counter – counter-screen for oxytocin receptor agonists: human V1a receptor agonists; P37288; CHO-V1R cells, Fluo-8 calcium fluorescence, agonist mode; 0% DMSO, 100% 3 nM vasopressin; activation, % at 3 µM; 0.25% of 320,000 active; AID 2797;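 active = activation above the mean activation of all tested compounds plus 3 SD, per screening run, cut at about 20% in these data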;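 note: signal is peak over basal fluorescence ratio across a 100 second FLIPR read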
OX1R antag-1 – blocks the human orexin 1 receptor. inhibition, % at 5 µM. AID 434989. CHO/OX1R cells, Fluo-8 calcium fluorescence, orexin A. O43613. 0.43% of 330,000 active;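 active = inhibition above its plate's threshold, mean inhibition of all tested compounds on the plate plus 3 SD, cut at about 37% in these data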;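 note: 0% = orexin A challenge wells and 100% = SB-334867-A antagonist wells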
Target sequence (O43613 whole entry, looked up): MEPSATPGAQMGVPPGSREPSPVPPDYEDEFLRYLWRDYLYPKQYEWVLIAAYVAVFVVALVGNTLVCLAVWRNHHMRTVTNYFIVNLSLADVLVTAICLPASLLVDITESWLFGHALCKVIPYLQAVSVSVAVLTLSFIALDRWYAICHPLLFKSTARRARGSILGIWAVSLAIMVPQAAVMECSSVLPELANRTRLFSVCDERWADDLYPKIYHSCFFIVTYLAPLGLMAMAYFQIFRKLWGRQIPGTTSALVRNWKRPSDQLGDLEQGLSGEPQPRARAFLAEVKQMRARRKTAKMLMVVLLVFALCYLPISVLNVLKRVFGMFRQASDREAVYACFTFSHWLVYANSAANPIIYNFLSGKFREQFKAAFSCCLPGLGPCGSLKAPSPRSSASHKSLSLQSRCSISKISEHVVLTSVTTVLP
OX1R antag-2 – blocks the human orexin 1 receptor; 1.8% of 330,000 active; AID 485270; OX1R-expressing cells, FRET antagonist read-out; O43613; inhibition, % at 6.6 µM; in the data active = inhibition mostly above about 38%, no sharp cut-off; inactive = mostly below about 40%;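 note: 0% = agonist challenge alone and 100% = reference antagonist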
OXTR agonist – agonists of human oxytocin receptor. 0.32% of 320,000 active. CHO-OTR cells, Fluo-8 calcium fluorescence; normalized: DMSO 0%, oxytocin 100%. activation, % at 3 µM. AID 2435. P30559;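 active = activation above the mean of all tested compounds plus 3 SD, cutoff set per screening run, cut at about 20% in these data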;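 note: peak over basal fluorescence ratio from a 100 s FLIPR kinetic read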
Active calls of the source: *; . = not tested or not shown.

SMILES	OXTR potentiate	CHO parental Ca	V1aR counter	OX1R antag-1	OX1R antag-2	OXTR agonist
Cc1ccc(NC(=O)c2cccc(S(=O)(=O)NCc3ccccc3)c2)nc1	-8.8	12.1	0.5	1.1	58.8*	-1.9
COc1ccc(OC)c(/C=C2/Sc3ccccc3C2=O)c1	-13.6	37.3*	27.7*	56.8*	15.2	24.2*
Cc1ccc(-n2c(N)c(C#N)c(-c3ccc(Cl)cc3)c(C#N)c2=O)cc1	-25.0	9.9	23.8*	12.5	11.9	29.2*
Cc1ccc(N(CC(=O)NCc2ccc3c(c2)OCO3)S(=O)(=O)c2c(C)noc2C)cc1	-6.2	-19.9	-1.4	-8.3	60.2*	-1.9
CC1(C)C2CCC(C2)C1(C)NC(=O)CNC1CCCCC1 (configuration not stated)	-13.0	-14.2	-0.2	-19.3	6.0	0.3
c1ccc(CNc2ccccn2)cc1	-10.5	-11.9	-0.7	7.8	5.3	0.4
O=C1c2ccccc2S(=O)(=O)N1Cc1cccc(S(=O)(=O)N2CCOCC2)c1	-18.1	-14.6	6.2	-9.0	16.0	4.2
Cc1c(C(=O)NCc2ccc(F)cc2)oc2ccc(S(=O)(=O)N3CCOCC3)cc12	-6.7	-20.8	4.5	-15.4	11.8	2.2
COc1cc(OC)c(C(=O)O/N=C(\N)c2ccc(C)cc2)cc1OC	-15.1	-14.6	-0.6	-22.9	36.2*	-1.8
O=C(COc1ccccc1)Nc1cccc(-c2nnc(-c3ccccc3)o2)c1	-2.3	-6.5	0.6	-7.9	61.7	-1.0
O=[N+]([O-])c1ccc(N2CCCC2)nc1	3.6	-15.4	0.2	-5.5	42.0*	0.0
CC1CCN(CCNC(=O)C2CCCN(S(=O)(=O)c3cccc4nonc34)C2)CC1 (configuration not stated)	-11.8	-0.5	-1.0	-19.1	69.9*	0.1
c1ccc2c(c1)[nH]c1c(N3CCC4(CC3)OCCO4)ncnc12	-32.2	59.9*	8.9	37.3	65.7*	11.4
COc1cccc(Oc2ccc(S(=O)(=O)N3CCOCC3)cc2[N+](=O)[O-])c1	-3.7	1.2	3.2	-22.7	15.2	-0.8
Cc1ccccc1OCC(=O)Nc1ccccc1C(=O)NC1CC1	-9.0	-20.9	-0.2	-29.4	33.4	-1.6
CCn1c2ccccc2c2cc(NC(=O)CSc3nnc(-c4ccc(OC)c(OC)c4)n3N)ccc21	-4.1	-31.9	-1.5	8.6	73.9*	-2.1
CCN1C(=O)c2cccc3c(S(=O)(=O)NCc4ccccc4)ccc1c23	-8.0	-27.2	1.7	-7.2	8.3	0.7
COc1cc(C(=O)NNC(=S)NC(=O)c2ccc(Cl)cc2)cc(OC)c1OC	-13.2	-1.3	33.6*	12.8	13.8	37.0*
CC(=O)c1c2c3c(cccc3n(C)c1=O)C(=O)c1ccccc1-2	-13.2	-7.8	1.3	-25.8	24.9	0.1
C[C@@H](C(=O)Nc1ccc2ccccc2c1)[C@@H]1C[C@@]1(C)[C@@H](NC(=O)c1ccccc1)c1ccccc1	-7.0	-14.1	2.1	-19.1	21.3	-0.5
COc1ccc([N+](=O)[O-])cc1N(CC(=O)Nc1ccccc1C(=O)NC(C)C)S(C)(=O)=O	-5.8	-20.1	0.4	-19.7	12.9	-1.2
Cc1c(Br)c(O)c(Br)c(O)c1/C=N/n1c(-c2ccccc2)n[nH]c1=S	-9.2	-9.1	14.2	-14.1	43.8*	9.7
Cc1cc2oc(=O)cc(CN3CCN(Cc4ccc5c(c4)OCO5)CC3)c2cc1C	-15.8	100.4*	-1.1	-27.7	19.2	0.0
Nc1ccn(-c2ccc(Cl)cc2)c(=O)c1	-8.3	13.2	-0.9	-3.4	9.5	0.2
COc1ccccc1C(=O)Nc1cccc2cccnc12	-4.5	-19.2	-1.0	-3.2	72.7*	-2.7
SMILES	OXTR potentiate	CHO parental Ca	V1aR counter	OX1R antag-1	OX1R antag-2	OXTR agonist
CCOc1ccc(CCNC(=O)COn2nnc3ccc(S(=O)(=O)N4CCOCC4)cc32)cc1OCC	-0.9	-24.7	-0.2	-12.0	10.7	-0.8
COc1ccccc1N(CC(=O)N/N=C/c1c(O)ccc2ccccc12)S(C)(=O)=O	-7.0	-10.6	3.0	-11.2	68.8*	4.5
Cc1ccc(C(=O)OC2CCN(c3ccc([N+](=O)[O-])cc3)CC2)cc1	-2.3	-1.7	3.0	-3.9	12.6	0.0
NS(=O)(=O)c1ccc(N=Nc2ccc(=O)[nH]c2O)cc1	-17.1	5.6	0.4	-17.4	74.4*	0.5
CCc1nnc2n1N=C(c1ccc([N+](=O)[O-])cc1)CS2	-2.2	-10.9	1.4	-11.8	56.1*	-0.4
O=[N+]([O-])c1ccc(Nc2ccccn2)c([N+](=O)[O-])c1	-15.6	-2.3	-0.7	-13.2	36.3*	-1.5
Cc1cc(C(F)F)n2nc(C(=O)Nc3sc4c(c3C(N)=O)CCC4)nc2n1	-5.3	-3.8	-1.3	-1.6	57.4*	-3.0
COc1ccccc1CNC(=O)c1ccc2c(=O)n3c(nc2c1)CCCCC3	-11.8	-21.4	-2.1	-14.8	16.1	-1.8
CC(C)(C)c1ccc(OCCn2nc(C(=O)O)c3ccccc3c2=O)cc1	-14.6	28.9*	5.5	45.9*	21.1	0.6
O=C(CCS(=O)(=O)Cc1ccccc1)Nc1ncc([N+](=O)[O-])s1	-4.3	-2.3	3.6	-14.9	49.2*	1.6
CC(=O)N(c1cccc(Cl)c1)c1nc(C)cc(C)c1C#N	-2.5	-2.7	0.8	-16.4	36.8	-0.1
O=C(/C=C/c1ccc(F)cc1)NCCCn1ccnc1	-9.6	5.0	0.7	-1.6	3.1	2.4
COc1ccccc1Oc1ccc(NC(=O)Cc2ccccc2)cc1	-10.6	-6.7	-0.9	-3.5	5.5	-1.9
CCCCn1c(N)c(N(CCC(C)C)C(=O)COC(=O)c2ccc([N+](=O)[O-])s2)c(=O)[nH]c1=O	-6.9	-12.4	0.1	-12.0	35.2*	-0.6
Cc1ccc(N=C2NC(=O)c3cc([N+](=O)[O-])ccc32)cc1	2.9	9.2	-0.3	-1.0	55.9*	-1.2
Cc1cccc(C)c1NC(=O)CN(c1ccccn1)S(=O)(=O)c1ccc(F)cc1	3.7	-7.4	0.4	-11.3	-1.1	1.6
CSc1ccc(C(=O)NCC(c2ccco2)N(C)C)cc1[N+](=O)[O-] (configuration not stated)	-9.0	-12.1	1.7	-22.9	46.6*	1.3
FC(F)(F)c1nc(-c2ccncc2)ncc1-c1nnnn1-c1ccccc1	-18.0	-23.2	5.7	-9.6	14.9	4.9
COc1ccc(-c2noc(CCCCC(=O)N3CCN(c4cc(C)ccc4C)CC3)n2)cc1	.	73.7*	.	75.3*	37.7*	.
CCN(C[C@H]1N[C@@](Cc2ccccc2)(C(=O)OC)[C@H]2C(=O)N(C)C(=O)[C@@H]12)C(=O)Nc1ccc(Cl)cc1	3.5	-27.6	0.8	-25.9	7.0	0.2
